Data from ChEMBL document CHEMBL1148420, “Identification and synthesis of [1,2,4]triazolo[3,4-a]phthalazine derivatives as high-affinity ligands to the alpha 2 delta-1 subunit of voltage gated calcium channel” (Bioorg Med Chem Lett, 2004).

molecular target: T1, Voltage-dependent calcium channel subunit alpha-2/delta-1 (Homo sapiens, UniProt P54289); test: Binding affinity against alpha-2 delta-1 subunit of voltage gated subunit of Ca+2 channel in human
Outline: (§1)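 [3H]gabapentin displacement binding on A710 membranes (HEK 293 cells stably transfected with human α1B, β3a and α2δ-1b subunits), following a literature method.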

T1 sequence (P54289 25-956 limits assumed): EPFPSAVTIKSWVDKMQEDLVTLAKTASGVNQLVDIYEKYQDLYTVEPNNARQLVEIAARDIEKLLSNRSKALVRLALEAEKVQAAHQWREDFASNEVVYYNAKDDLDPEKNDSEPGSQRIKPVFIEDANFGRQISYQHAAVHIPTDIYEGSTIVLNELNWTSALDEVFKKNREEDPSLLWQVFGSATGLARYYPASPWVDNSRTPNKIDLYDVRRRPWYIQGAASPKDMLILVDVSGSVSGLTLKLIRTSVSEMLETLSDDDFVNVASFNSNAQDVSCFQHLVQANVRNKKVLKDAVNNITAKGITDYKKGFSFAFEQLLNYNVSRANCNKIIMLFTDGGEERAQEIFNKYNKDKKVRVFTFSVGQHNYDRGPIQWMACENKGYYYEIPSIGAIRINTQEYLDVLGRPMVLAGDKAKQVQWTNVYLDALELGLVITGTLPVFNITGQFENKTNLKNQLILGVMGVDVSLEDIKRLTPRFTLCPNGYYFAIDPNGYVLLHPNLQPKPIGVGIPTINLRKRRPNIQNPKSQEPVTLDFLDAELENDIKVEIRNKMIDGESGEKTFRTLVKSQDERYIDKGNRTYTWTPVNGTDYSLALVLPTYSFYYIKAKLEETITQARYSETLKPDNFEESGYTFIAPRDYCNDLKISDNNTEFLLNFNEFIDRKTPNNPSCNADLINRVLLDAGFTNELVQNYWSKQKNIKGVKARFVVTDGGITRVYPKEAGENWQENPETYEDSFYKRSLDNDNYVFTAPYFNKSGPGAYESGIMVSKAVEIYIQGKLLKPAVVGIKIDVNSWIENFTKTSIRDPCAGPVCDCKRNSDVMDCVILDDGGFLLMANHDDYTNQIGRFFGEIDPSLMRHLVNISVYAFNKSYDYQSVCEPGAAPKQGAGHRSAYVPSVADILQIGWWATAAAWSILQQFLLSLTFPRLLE
T1 sequence (P54289 957-1103 limits assumed): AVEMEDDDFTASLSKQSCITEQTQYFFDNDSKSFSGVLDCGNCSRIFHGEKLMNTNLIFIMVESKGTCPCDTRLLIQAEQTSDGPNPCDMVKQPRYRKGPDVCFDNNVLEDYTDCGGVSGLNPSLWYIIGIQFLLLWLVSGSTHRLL

**Q.** With CCc1nnc2c3ccccc3c(OCc3cccc(CNCCc4ccccc4)n3)nn12 as the molecule, how does the IC50 read?
**A.** 241 nM

**Q.** How did the IC50 turn out when COc1ccc(CCNCc2cccc(COc3nn4c(C(F)(F)F)nnc4c4ccccc34)n2)cc1 was run?
**A.** 829 nM

**Q.** How did the IC50 turn out when c1ccc(CCNCc2cccc(COc3nn4cnnc4c4ccccc34)n2)cc1 was run?
**A.** 230 nM

**Q.** c1ccc(CCNCc2cccc(COc3nn4c(C5CC5)nnc4c4ccccc34)n2)cc1 was tested. Which IC50 did it give?
**A.** 272 nM

**Q.** Which IC50 does the source give for c1ccc(CCNCc2cccc(COc3nn4c(-c5ccccc5)nnc4c4ccccc34)n2)cc1 here?
**A.** 195 nM

**Q.** For Fc1ccccc1CCNCc1cccc(COc2nn3c(C(F)(F)F)nnc3c3ccccc23)n1, which IC50 is on record?
**A.** 291 nM

**Q.** For Cc1cc(-c2nnc3c4ccccc4c(OCc4cccc(CNCCc5ccccc5)n4)nn23)no1, which IC50 is on record?
**A.** 220 nM

**Q.** For CC(C)c1nnc2c3ccccc3c(OCc3cccc(CNCCc4ccccc4)n3)nn12, which IC50 is on record?
**A.** 342 nM

**Q.** Which IC50 does the source give for CSc1nnc2c3ccccc3c(OCc3cccc(CNCCc4ccccc4)n3)nn12 here?
**A.** 194 nM

**Q.** How did the IC50 turn out when c1ccc(CCNCc2cccc(COc3nn4c(C5CCCCC5)nnc4c4ccccc34)n2)cc1 was run?
**A.** 145 nM

**Q.** How did the IC50 turn out when FC(F)(F)c1nnc2c3ccccc3c(OCc3cccc(CNCCc4ccccc4)n3)nn12 was run?
**A.** 72 nM

**Q.** With COc1cccc(CCNCc2cccc(COc3nn4c(C(F)(F)F)nnc4c4ccccc34)n2)c1 as the molecule, how does the IC50 read?
**A.** 116 nM

**Q.** How did the IC50 turn out when Cc1nnc2c3ccccc3c(OCc3cccc(CNCCc4ccccc4)n3)nn12 was run?
**A.** 145 nM

**Q.** With COCc1nnc2c3ccccc3c(OCc3cccc(CNCCc4ccccc4)n3)nn12 as the molecule, how does the IC50 read?
**A.** 131 nM

molecular target: T1, Voltage-dependent calcium channel subunit alpha-2/delta-1; test: Binding affinity against alpha2 delta-1 subunit of voltage-gated calcium channel in human.; outline: as §1

**Q.** With CN(CCc1ccccc1)Cc1cccc(COc2nn3c(C(F)(F)F)nnc3c3ccccc23)n1 as the molecule, how does the IC50 read?
**A.** 10000 nM

**Q.** Fc1cccc(CCNCc2cccc(COc3nn4c(C(F)(F)F)nnc4c4ccccc34)n2)c1 was tested. Which IC50 did it give?
**A.** 161 nM

**Q.** For C[C@@H](Cc1ccccc1)NCc1cccc(COc2nn3c(C(F)(F)F)nnc3c3ccccc23)n1, which IC50 is on record?
**A.** 700 nM

**Q.** FC(F)(F)c1nnc2c3ccccc3c(OCc3cccc(CNC4C[C@H]4c4ccccc4)n3)nn12 (mixture of isomers) was tested. Which IC50 did it give?
**A.** 229 nM

**Q.** With C[C@@H](NCCc1ccccc1)c1cccc(COc2nn3c(C(F)(F)F)nnc3c3ccccc23)n1 as the molecule, how does the IC50 read?
**A.** 10000 nM

**Q.** With Fc1ccc(CCNCc2cccc(COc3nn4c(C(F)(F)F)nnc4c4ccccc34)n2)cc1 as the molecule, how does the IC50 read?
**A.** 630 nM

**Q.** For CCC(NCCc1ccccc1)c1cccc(COc2nn3c(C(F)(F)F)nnc3c3ccccc23)n1 (racemic), which IC50 is on record?
**A.** 183 nM

**Q.** Which IC50 does the source give for Cc1ccc(CCNCc2cccc(COc3nn4c(C(F)(F)F)nnc4c4ccccc34)n2)cc1 here?
**A.** 260 nM

**Q.** For Cc1ccccc1CCNCc1cccc(COc2nn3c(C(F)(F)F)nnc3c3ccccc23)n1, which IC50 is on record?
**A.** 448 nM

**Q.** Which IC50 does the source give for [3H]c1cccc(CCN[C@@H](C)c2cccc(COc3nn4c(C(F)(F)F)nnc4c4ccccc34)n2)c1 here?
**A.** 30 nM

**Q.** How did the IC50 turn out when CC(C)C(NCCc1ccccc1)c1cccc(COc2nn3c(C(F)(F)F)nnc3c3ccccc23)n1 (racemic) was run?
**A.** 174 nM

**Q.** Which IC50 does the source give for C[C@H](NCCc1cccc(Br)c1)c1cccc(COc2nn3c(C(F)(F)F)nnc3c3ccccc23)n1 here?
**A.** 28 nM

**Q.** Which IC50 does the source give for C[C@H](NCCc1ccccc1)c1cccc(COc2nn3c(C(F)(F)F)nnc3c3ccccc23)n1 here?
**A.** 30 nM

**Q.** For Cc1cccc(CCNCc2cccc(COc3nn4c(C(F)(F)F)nnc4c4ccccc34)n2)c1, which IC50 is on record?
**A.** 15 nM

**Q.** For CC(CNCc1cccc(COc2nn3c(C(F)(F)F)nnc3c3ccccc23)n1)c1ccccc1 (racemic), which IC50 is on record?
**A.** 198 nM

**Q.** With Cc1cccc(CCNC(C)c2cccc(COc3nn4c(C(F)(F)F)nnc4c4ccccc34)n2)c1 (racemic) as the molecule, how does the IC50 read?
**A.** 29 nM

**Q.** How did the IC50 turn out when CC(Cc1ccccc1)NCc1cccc(COc2nn3c(C(F)(F)F)nnc3c3ccccc23)n1 (racemic) was run?
**A.** 1370 nM

**Q.** Which IC50 does the source give for CC(C)(Cc1ccccc1)NCc1cccc(COc2nn3c(C(F)(F)F)nnc3c3ccccc23)n1 here?
**A.** 10000 nM

**Q.** Which IC50 does the source give for CC(NCCc1ccccc1)c1cccc(COc2nn3c(C(F)(F)F)nnc3c3ccccc23)n1 (racemic) here?
**A.** 36 nM
